From ChEMBL document CHEMBL2331391, “Peroxisome proliferator-activated receptor-γ mediates the anti-inflammatory effect of 3-hydroxy-4-pyridinecarboxylic acid derivatives: synthesis and biological evaluation” (Eur J Med Chem, 2013)
Activity calls are given as the source filed them. The calls are words filed in the database; no cut-off is given here.

How the values were obtained:
[1] = target: T1, Peroxisome proliferator-activated receptor gamma (Mus musculus) (UniProt P37238); test: Induction of PPAR-gamma promoter activity in mouse CMT93 cells at 10 uM by luciferase reporter gene assay; format: cell-based
T1 sequence (whole entry): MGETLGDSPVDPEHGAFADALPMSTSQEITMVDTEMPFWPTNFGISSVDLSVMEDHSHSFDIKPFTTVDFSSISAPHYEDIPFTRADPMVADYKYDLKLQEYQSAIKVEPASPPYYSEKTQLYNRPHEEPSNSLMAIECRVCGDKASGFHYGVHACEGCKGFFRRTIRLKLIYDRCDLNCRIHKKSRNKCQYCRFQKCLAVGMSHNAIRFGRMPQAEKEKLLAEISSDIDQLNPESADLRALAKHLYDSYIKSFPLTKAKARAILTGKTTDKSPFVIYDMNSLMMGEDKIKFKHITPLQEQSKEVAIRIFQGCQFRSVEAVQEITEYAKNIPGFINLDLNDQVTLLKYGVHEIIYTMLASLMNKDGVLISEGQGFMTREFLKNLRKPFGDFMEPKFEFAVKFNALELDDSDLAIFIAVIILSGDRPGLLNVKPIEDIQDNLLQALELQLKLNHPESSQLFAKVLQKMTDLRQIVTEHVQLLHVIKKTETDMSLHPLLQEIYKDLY
How it was run: (§1)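 CMT-93 cells (1×10⁵/well) were transfected with an NF-κB or PPRE luciferase reporter plus CMV-β-Gal. At 24 h they were treated with compound for 30 min, then with 100 ng/mL LPS for 6 h. Cells were lysed in Tris/EDTA/DTT/Triton buffer and supernatant luciferase was read by luminometer. Results are fold over untreated cells.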

[2] = Cytotoxicity against human macrophages at 10 '4 uM after 72 hrs by MTT assay; format: cell-based; settings: macrophage
[3] = target: Transcription factor p65 (Mus musculus) (UniProt Q04207); test: Inhibition of LPS-induced p65 NF-kappaB activation in mouse CMT93 cells assessed as inhibition of in IkBalpha degradation at 10 uM preincubated for 30 mins before LPS-challenge measured after 6 hrs post challenge by Western blot analysis; format: cell-based
Sequence of Transcription factor p65 (Mus musculus) (Q04207 whole entry): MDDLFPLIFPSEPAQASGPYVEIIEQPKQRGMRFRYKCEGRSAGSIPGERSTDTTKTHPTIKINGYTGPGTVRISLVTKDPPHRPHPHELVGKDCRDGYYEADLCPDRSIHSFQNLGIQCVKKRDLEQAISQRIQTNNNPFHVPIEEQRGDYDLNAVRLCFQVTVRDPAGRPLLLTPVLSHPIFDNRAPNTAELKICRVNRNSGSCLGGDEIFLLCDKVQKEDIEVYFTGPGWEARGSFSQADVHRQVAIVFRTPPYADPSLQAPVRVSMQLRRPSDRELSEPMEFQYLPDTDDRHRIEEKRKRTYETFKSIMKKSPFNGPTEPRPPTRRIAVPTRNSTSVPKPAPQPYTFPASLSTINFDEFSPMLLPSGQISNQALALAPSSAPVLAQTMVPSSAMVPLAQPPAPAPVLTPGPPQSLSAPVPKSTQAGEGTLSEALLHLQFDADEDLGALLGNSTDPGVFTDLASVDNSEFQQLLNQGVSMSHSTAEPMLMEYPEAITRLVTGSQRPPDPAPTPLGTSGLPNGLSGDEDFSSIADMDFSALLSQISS
How it was run: (§2)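 CMT-93 cells were pretreated with 10 µM compound and stimulated with LPS for 6 h. Lysates were run on 10% SDS-PAGE and transferred to PVDF. Blots were probed overnight at 4 °C for phospho-p65, IκBα or COX-2 (1:1000), with HRP detection.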

[4] = system: Mus musculus; test: Antiinflammatory activity in DSS-induced C57Bl/6 mouse colitis model assessed as inhibition IL-1beta level in colonic homogenate at 400 mg/kg/day administered intragastrically for 7 days; format: functional, organism-based
How it was run: (§3)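 Male C57Bl/6J mice, 8–10 per group, dosed intragastrically daily for 7 days at 400 mg/kg/day (vehicle 100 µL). From day 2, drinking water carried 3.5% w/vol DSS. Killed 5 days after colitis induction. Full-thickness proximal colon homogenised for MPO activity and IL-1β protein.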

[5] = Antiinflammatory activity in human macrophages assessed as inhibition of LPS-induced TNFalpha release at 5 uM preincubated for 30 mins before LPS-challenge measured after 24 hrs post challenge by ELISA (reference value: 1682 +/-190 ng/ml); format: functional, Macrophage
How it was run: (§4)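 Human blood PBMC-derived macrophages were used after 10 days of culture. Purity >95% (esterase, CD14, morphology). Cells were pretreated 30 min at 37 °C with compound, then given 100 ng/mL LPS (S. enteritidis) for 24 h. TNFα, IL-1β and IL-8 in conditioned medium were measured by ELISA. Working solutions were endotoxin-tested by LAL (<3 pg/mL).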

[6] = system: CMT93; test: Increase in ROS production in LPS-stimulated mouse CMT93 cells at 10 uM preincubated for 30 mins before LPS-challenge measured after 30 mins post challenge by DCFDA fluorescence assay (reference value: 2.64 %); format: functional, cell-based
[7] = target: Transcription factor p65 (Mus musculus) (UniProt Q04207); test: Inhibition of LPS-induced p65 NF-kappaB activation in mouse CMT93 cells assessed as inhibition of in COX-2 expression at 10 uM preincubated for 30 mins before LPS-challenge measured after 6 hrs post challenge by Western blot analysis; format: cell-based; how it was run: as §2
[8] = Antiinflammatory activity in human macrophages assessed as inhibition of LPS-induced TNFalpha release at 10 '-3 uM preincubated for 30 mins before LPS-challenge measured after 24 hrs post challenge by ELISA (reference value: 1682 +/-190 ng/ml); format: functional, Macrophage; how it was run: as §4
[9] = Antiinflammatory activity in human macrophages assessed as inhibition of LPS-induced IL8 release at 10 '-3 uM preincubated for 30 mins before LPS-challenge measured after 24 hrs post challenge by ELISA (reference value: 7.86 +/-0.17 ng/ml); format: functional, Macrophage; how it was run: as §4
[10] = system: Macrophage; test: Antiinflammatory activity in human macrophages assessed as inhibition of LPS-induced IL8 mRNA transcript accumulation at 10 uM preincubated for 30 mins before LPS-challenge measured after 24 hrs post challenge by quantitative PCR analysis; format: functional, cell-based
How it was run: (§5)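 Monocyte-derived human macrophages were pretreated with 10 µM compound, then stimulated with LPS for 24 h. RNA was extracted and TNFα and IL8 transcripts were quantified by real-time RT-PCR with UPL probes. GAPDH served as reference gene.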

[11] = Antiinflammatory activity in human macrophages assessed as inhibition of LPS-induced IL8 release at 100 uM preincubated for 30 mins before LPS-challenge measured after 24 hrs post challenge by ELISA (reference value: 7.86 +/-0.17 ng/ml); format: functional, Macrophage; how it was run: as §4
[12] = system: CMT93; test: Increase in ROS production in mouse CMT93 cells at 10 uM measured after 30 mins by DCFDA fluorescence assay (reference value: 2.64 %); format: functional, cell-based
[13] = system: Macrophage; test: Antiinflammatory activity in human macrophages assessed as inhibition of LPS-induced increase in TNFalpha mRNA transcript at 10 uM preincubated for 30 mins before LPS-challenge measured after 24 hrs post challenge by quantitative PCR analysis in presence of PPAR-gamma antagonist PD68235; format: functional, cell-based
[14] = system: Macrophage; test: Antiinflammatory activity in human macrophages assessed as inhibition of LPS-induced IL-1beta release at 10 uM preincubated for 30 mins before LPS-challenge measured after 24 hrs post challenge by ELISA; format: functional, cell-based; how it was run: as §4
[15] = Cytotoxicity against human macrophages up to 100 uM after 72 hrs by MTT assay; format: cell-based; settings: macrophage
[16] = system: CMT93; test: Increase in ROS production in LPS-stimulated mouse CMT93 cells at 10 uM preincubated for 30 mins before LPS-challenge measured after 24 hrs post challenge by DCFDA fluorescence assay in presence of alpha-tocopherol; format: functional, cell-based
[17] = Antiinflammatory activity in human macrophages assessed as inhibition of LPS-induced TNFalpha release at 10 '-2 uM preincubated for 30 mins before LPS-challenge measured after 24 hrs post challenge by ELISA (reference value: 1682 +/-190 ng/ml); format: functional, Macrophage; how it was run: as §4
[18] = Antiinflammatory activity in human macrophages assessed as inhibition of LPS-induced IL8 release at 10 uM preincubated for 30 mins before LPS-challenge measured after 24 hrs post challenge by ELISA (reference value: 7.86 +/-0.17 ng/ml); format: functional, Macrophage; how it was run: as §4
[19] = target: Transcription factor p65 (Mus musculus) (UniProt Q04207); test: Inhibition of LPS-induced p65 NF-kappaB promoter activation in mouse CMT93 cells at 10 uM preincubated for 30 mins before LPS-challenge measured after 6 hrs post challenge by luciferase reporter gene assay; format: cell-based; how it was run: as §1
[20] = system: Macrophage; test: Antiinflammatory activity in human macrophages assessed as inhibition of LPS-induced IL-8 release at 10 uM preincubated for 30 mins before LPS-challenge measured after 24 hrs post challenge by ELISA; format: functional, cell-based; how it was run: as §4
[21] = system: Macrophage; test: Antiinflammatory activity in human macrophages assessed as inhibition of LPS-induced increase in IL8 level at 10 uM preincubated for 30 mins before LPS-challenge measured after 24 hrs post challenge by ELISA in presence of PPAR-gamma antagonist PD68235; format: functional, cell-based
How it was run: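 Human macrophages were pre-exposed to 20 µM PPARγ antagonist PD68235 alongside 10 µM compound, then challenged with 100 ng/mL LPS. After 24 h, IL8 protein in conditioned medium was measured by ELISA.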

[22] = Antiinflammatory activity in human macrophages assessed as inhibition of LPS-induced TNFalpha release at 1 uM preincubated for 30 mins before LPS-challenge measured after 24 hrs post challenge by ELISA (reference value: 1682 +/-190 ng/ml); format: functional, Macrophage; how it was run: as §4
[23] = Antiinflammatory activity in human macrophages assessed as inhibition of LPS-induced IL8 release at 10 '-2 uM preincubated for 30 mins before LPS-challenge measured after 24 hrs post challenge by ELISA (reference value: 7.86 +/-0.17 ng/ml); format: functional, Macrophage; how it was run: as §4
[24] = Cytotoxicity against human macrophages at 10 '5 uM after 72 hrs by MTT assay; format: cell-based; settings: macrophage
[25] = system: Macrophage; test: Increase in PPAR-gamma mRNA transcript level in human macrophages at 10 uM by quantitative PCR analysis; format: functional, cell-based
[26] = Antiinflammatory activity in human macrophages assessed as inhibition of LPS-induced TNFalpha release at 10 uM preincubated for 30 mins before LPS-challenge measured after 24 hrs post challenge by ELISA (reference value: 1682 +/-190 ng/ml); format: functional, Macrophage; how it was run: as §4
[27] = system: CMT93; test: Increase in ROS production in LPS-stimulated mouse CMT93 cells at 10 uM preincubated for 30 mins before LPS-challenge measured after 24 hrs post challenge by DCFDA fluorescence assay in presence of PPAR-gamma antagonist PD68235; format: functional, cell-based
[28] = Antiinflammatory activity in human macrophages assessed as inhibition of LPS-induced IL8 release at 5 uM preincubated for 30 mins before LPS-challenge measured after 24 hrs post challenge by ELISA (reference value: 7.86 +/-0.17 ng/ml); format: functional, Macrophage; how it was run: as §4
[29] = Antiinflammatory activity in human macrophages assessed as inhibition of LPS-induced IL8 release at 1 uM preincubated for 30 mins before LPS-challenge measured after 24 hrs post challenge by ELISA (reference value: 7.86 +/-0.17 ng/ml); format: functional, Macrophage; how it was run: as §4
[30] = Antiinflammatory activity in human macrophages assessed as inhibition of LPS-induced TNFalpha release at 100 uM preincubated for 30 mins before LPS-challenge measured after 24 hrs post challenge by ELISA (reference value: 1682 +/-190 ng/ml); format: functional, Macrophage; how it was run: as §4
[31] = system: Mus musculus; test: Antiinflammatory activity in DSS-induced C57Bl/6 mouse colitis model assessed as inhibition MPO activity in colonic homogenate at 400 mg/kg/day administered intragastrically for 7 days; format: functional; settings: C57Bl/6, po, 168 h, route intragastric; how it was run: as §3
[32] = target: Transcription factor p65 (Mus musculus) (UniProt Q04207); test: Inhibition of LPS-induced p65 NF-kappaB phosphorylation in mouse CMT93 cells at 10 uM preincubated for 30 mins before LPS-challenge measured after 6 hrs post challenge by Western blot analysis; format: cell-based; how it was run: as §2
[33] = system: Macrophage; test: Antiinflammatory activity in human macrophages assessed as inhibition of LPS-induced TNFalpha mRNA transcript accumulation at 10 uM preincubated for 30 mins before LPS-challenge measured after 24 hrs post challenge by quantitative PCR analysis; format: functional, cell-based; how it was run: as §5
[34] = system: Macrophage; test: Antiinflammatory activity in human macrophages assessed as inhibition of LPS-induced TNFalpha release at 10 uM preincubated for 30 mins before LPS-challenge measured after 24 hrs post challenge by ELISA; format: functional, cell-based; how it was run: as §4
[35] = target: T1, Peroxisome proliferator-activated receptor gamma (Mus musculus); test: Induction of PPAR-gamma promoter activity in LPS-stimulated mouse CMT93 cells at 10 uM preincubated for 30 mins before LPS-challenge measured after 6 hrs post challenge by luciferase reporter gene assay; format: cell-based; how it was run: as §1

C[n+]1ccc(C(=O)O)c(O)c1.[Cl-]
Activity [1]: Active | Activity [2]: Toxic | inhibition [3]: Active | inhibition [4]: Active | Activity [5]: 1738 ng/mL | Activity [6]: Active | inhibition [7]: Active | Activity [8]: 1689 ng/mL | Activity [9]: 7.98 ng/mL | inhibition [10]: Active | Activity [11]: 4.43 ng/mL | Activity [12]: Active | inhibition [13]: inactive | inhibition [14]: Active | Activity [15]: Non-toxic | Activity [16]: inactive | Activity [17]: 1654 ng/mL | Activity [18]: 5.4 ng/mL | inhibition [19]: Active | inhibition [20]: Active | inhibition [21]: Active | Activity [22]: 1651 ng/mL | Activity [23]: 7.56 ng/mL | Activity [24]: Toxic | Activity [25]: Active | Activity [26]: 1084 ng/mL | Activity [27]: inactive | Activity [28]: 7.34 ng/mL | Activity [29]: 7.32 ng/mL | Activity [30]: 1069 ng/mL | inhibition in vivo at 400 mg/kg/day [31]: 56% | inhibition [32]: Active | inhibition [33]: Active | inhibition [34]: Active | Activity [35]: Active

O=C(O)c1ccccc1O
inhibition [14]: Active | inhibition [20]: Active | inhibition [34]: Active

O=C(O)c1ccncc1O
Activity [2]: Toxic | inhibition [14]: inactive | Activity [15]: Non-toxic | inhibition [20]: inactive | Activity [24]: Toxic | inhibition [34]: inactive

O=C(O)c1ccnc(CO)c1O
Activity [2]: Toxic | inhibition [14]: inactive | Activity [15]: Non-toxic | inhibition [20]: inactive | Activity [24]: Toxic | inhibition [34]: inactive

Cc1cc(C(=O)O)c(O)c(CO)n1
inhibition [14]: Active | inhibition [20]: Active
